This passage reports inhibition results from PubChem BioAssay AID624268 (The Scripps Research Institute Molecular Screening Center, 2012).

The campaign covered roughly 360,000 compounds. About 1,500 (0.42%) were called active. The sample holds actives, similar compounds and a random draw of the others, so the mix is not that of the screen. A number with no mark means an inactive call.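 How the source made its calls: active means inhibition above a per-plate cutoff of the control wells' mean inhibition plus 3 SD (cut at about 5.5% in these data); inactive means the rest.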

The subject of this assay is methionyl-tRNA synthetase (Trypanosoma brucei brucei). The assay can be described thus: T. brucei MetRS inhibitors, primary screen, biochemical, luminescence (AID 624268).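 Further: 0% = DMSO wells median and 100% = median of wells with control inhibitor compound.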 The following applies: purified T. brucei MetRS, ATP depletion, Kinase-Glo luminescence; at 11.9 µM; active compounds read high. The gist of the method: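 Material: T. brucei methionyl-tRNA synthetase, purified; reagent: substrates ATP, L-methionine and bulk Escherichia coli tRNA; dosing: 11.9 µM single point; timing: 15 min plus 2 h at 25 °C; detection: luminescence of leftover ATP; evaluation: % inhibition; control set: DMSO-only wells as low control; replicates: singlicate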
In the case of `CC(=O)C(CC(=O)N1CCCC1)C(=O)Nc1ccc(Cl)cc1` (stereo unspecified), the inhibition is -0.19%.
Under `Cn1c(NN)nc2sc3c(c2c1=O)CCC3` stands -0.59%; under `O=C(O)CCn1c(O)c(C=C2N=c3ccccc3=N2)sc1=S`, 7.5% (active); under `O=C(c1ccc(NS(=O)(=O)c2ccc3[nH]c(=O)[nH]c3c2)cc1)N1CCCCC1`, -0.5%.
Consider `CCn1c(SCC(=O)Nc2ccccc2F)nc2c(c1=O)SC(C)C2` (stereo unspecified), for which the inhibition is -0.06%.
The same measure for `Cc1ccccc1OCC(=O)NNC(=O)c1cc(S(=O)(=O)N(C)C)ccc1N1CCCC1`: -0.26%; for `CCOC(=O)C1=C(c2ccccc2)NC(=O)NC1c1cc(OCC)c(O)c([N+](=O)[O-])c1` (stereo unspecified): -0.17%.
The same measure for `O=[N+]([O-])c1ccc(N2CCN(c3ccc(O)cc3)CC2)c(Cl)c1`: 7.21% (active); for `CCN(CC)CCNC(=O)c1ccc(NC(=O)c2c(F)cccc2Cl)cc1`: -0.39%.
`CCOn1c(=O)c(=O)n(O)c2ccccc21`: the inhibition is 0.13%.
In the case of `O=C(Nc1nsc(-c2ccccc2)n1)c1ccncc1`, the inhibition was -1.68%.
As for `CCOC(=O)C(=CNNc1ccsc1C(=O)OC)C(=O)OCC`, the inhibition was 0.74%.
As for `Cc1ccc(NC(=O)C(C)c2cccc(C(=O)c3ccccc3)c2)cc1` (stereo unspecified), the inhibition is 67.8% (active).
With `CC1(C(=O)NS(=O)(=O)c2ccccc2)CCN1C(=O)C1CCCCC1` (stereo unspecified), the inhibition was -0.08%.
Under `Cc1ccc(-c2cnc(C(O)c3cc(Cl)cc(Cl)c3)[nH]2)cc1` (stereo unspecified) stands 40.4% (active); under `CCn1c(SCC(=O)N(C)C2CCS(=O)(=O)C2)nnc1-c1cccs1` (stereo unspecified), -0.25%; under `CC(C)CCNC(=O)C1CCCN(S(=O)(=O)c2ccc(F)cc2)C1` (stereo unspecified), -0.46%.
Under `Cc1c(O)c(C)c2c(c1O)C(=O)C[C@@H](c1ccccc1)O2` stands 1.18%; under `O=C(NCc1cccc(CNC(=O)Nc2cccc(O)c2)c1)Nc1cccc(O)c1`, 8.03% (active).
Regarding `Cc1ccc(S(=O)(=O)N(C)C)cc1NC(=O)c1ccccc1Br`, the inhibition was -0.6%.
The same measure for `Cc1ccc(OCCOCCOc2ccc(Br)cc2/C=N\NC(=O)c2ccncc2)cc1`: 0.03%; for `C=CCC(Nc1ccccc1)c1cccc(OC)c1OC` (stereo unspecified): 0.2%; for `O=C(/C(=N\O)n1cncn1)c1ccc(Br)cc1Br`: 17.9% (active).
Turning to `C=CCNC(=S)N/N=C/c1ccc(C)s1`, the inhibition is -0.64%.
The same measure for `Cc1ccc2[nH]c(=O)c(CN3CCCCC3)c(-c3ccccc3)c2c1`: 2.15%; for `COC(=O)[C@@]12C[C@@H](CC(=O)N3CCC(c4ccccc4)CC3)C(=O)N(Cc3ccccc3)C1=CCC(C)(C)C2`: -0.7%; for `CCN(CC)C(=O)Cn1cc(S(=O)(=O)CC(=O)NCc2ccc3c(c2)OCO3)c2ccccc21`: -0.63%.
Under `CCN1CCCC1CNC(=O)Cn1cnc2ccc(S(=O)(=O)N3CCC(C)CC3)cc2c1=O` (stereo unspecified) stands -0.14%; under `O=C(NNc1cc(Cl)cc(Cl)c1)c1c(F)cccc1Cl`, 45.1% (active).
Under `COC(=O)CCSc1cc([N+](=O)[O-])cc2c1c(C1OCCS1)nn2-c1ccccc1` (stereo unspecified) stands -0.2%.
As for `CCOC(=O)C1CCN(S(=O)(=O)c2c(C)noc2C)CC1`, the inhibition is -0.02%.
The same measure for `C[C@H]1CN(c2ccc(Br)cc2)C(=O)[C@@H]1CC(=O)Nc1ccc(Br)cc1`: -0.7%.
The same measure for `Cc1cccc(N=Nc2c(O)[nH]c3ccc(F)cc23)c1`: 0.2%; for `O=Cc1c(NCCCN2CCCC2=O)c2ccccc2[nH]c1=O`: -0.57%.
For `CCn1c(SCC(=O)N/N=C/C=C/c2ccccc2[N+](=O)[O-])nnc1-c1ccccc1`, the inhibition is 0.33%.
The same measure for `COCc1nnc(NC(=O)CS(=O)(=O)Cc2ccccc2)s1`: 0.23%.
Under `Cc1ccc(C2CC(c3cccc(Br)c3)n3nc(N)nc3N2)cc1` (stereo unspecified) stands -0.23%.
For `O=C(NCc1cc(C(F)(F)F)cc(C(F)(F)F)c1)C1CC(c2cccc(F)c2)=NO1` (stereo unspecified), the inhibition was -0.13%.
With `CCCn1c(=N)n(CC(=O)c2ccc(Cl)c(Cl)c2)c2ccccc21`, the inhibition is 1.04%.
The same measure for `O=C(c1cccs1)C1C(c2ccc(Br)cc2)NC(=S)NC1(O)C(F)(F)F` (stereo unspecified): 0.24%; for `O=C(Cn1c(-c2cscn2)nc2ccccc21)Nc1ccc(Cl)cc1`: 4.33%.
Under `c1ccc(CN=C2Nc3ccccc3CS2)nc1` stands 11.2% (active).
For `CCNC(=O)CC1C(=O)N(c2ccc(OC)cc2)C(=O)N1CCOC` (stereo unspecified), the inhibition is -0.58%.
Under `COc1ccc(CCN2CC(C(=O)OCC(=O)NCc3ccccc3Cl)CC2=O)cc1OC` (stereo unspecified) stands 0.43%.
The same measure for `O=C(Nc1cccc(Cl)c1)Nc1ccccc1NS(=O)(=O)c1cccs1`: -0.14%; for `O=C(COC(=O)CCCSc1nc2ccccc2[nH]1)Nc1ccc(Oc2ccccc2)cc1`: -0.54%.
Under `COC(=O)CN1C(=S)N(c2ccccc2)C(=O)C1CC(=O)Nc1ccc(Cl)cc1` (stereo unspecified) stands 12% (active); under `OCC1(CCc2ccccc2)CCN(Cc2ccc3nsnc3c2)CC1`, 0.28%.
For the molecule `C#CCNC(=O)C[C@@H]1C[C@@]2(C(=O)OCC)CCCC=C2N(Cc2ccco2)C1=O`, the inhibition was -0.95%.
On to `N#CCc1c[nH]c2ccc([N+](=O)[O-])cc12`, for which the inhibition was -0.24%.
For `O=C(OCc1nc2ccccc2[nH]1)C1CCCCC1`, the inhibition is 14.4% (active).
Under `Cc1ccc(C)c(N2C(=O)CS/C2=N\NC(=O)c2ccccc2Cl)c1` stands -0.16%; under `c1ccc(-c2ccc3c(c2)NC(C2Nc4cc(-c5ccccc5)ccc4O2)O3)cc1` (stereo unspecified), -0.77%.
Under `CN(CC(=O)NCc1ccc2c(c1)OCO2)CC(=O)Nc1ccc(F)c(F)c1F` stands -0.42%; under `CN(C(=O)CSc1nnc(-c2ccc(C(C)(C)C)cc2)n1C)C1CCS(=O)(=O)C1` (stereo unspecified), -0.23%.
For the molecule `Cn1ccsc1=NC(=O)c1cc(S(=O)(=O)N2CCOCC2)ccc1Cl`, the inhibition was 0%.
The same measure for `Fc1ccc(NC(=S)N2CCc3[nH]c4ccccc4c3C2)cc1`: 9.22% (active).
Under `Cc1ccc(N2C(=O)CC(NCc3ccc4c(c3)OCO4)C2=O)cc1Cl` (stereo unspecified) stands 12.1% (active).
Take `CSCC[C@H](NC(=O)NCc1cccs1)C(=O)O`: the inhibition was 2.05%.
Take `COCCNC(=O)CN1C(=O)CSc2ncccc21`: the inhibition is 0.04%.
Under `C[N+](C)(C)CCOP(=O)([O-])OC[C@H](O)CO` stands -0.22%.
The same measure for `Cc1cc(=O)n2nc(N3CCC(C(=O)Nc4c(F)c(F)c(F)c(F)c4F)CC3)sc2n1`: -0.7%.
The same measure for `COC(=O)c1c(CCl)noc1C(=O)NC(C)C`: -0.34%.
As to `CC(C)(CNC(=O)c1cc(=O)[nH]c2ccccc12)N1CCOCC1`, the inhibition is 0.28%.
Under `NCCCCCC(=O)N/N=C/c1ccc2nccnc2c1` stands -0.25%; under `O=C(NCC(O)c1nc2ccccc2[nH]1)c1ccc(Br)cc1` (stereo unspecified), 21% (active).
Consider `c1ccc2cc3c(NCCN4CCOCC4)ccnc3cc2c1`, for which the inhibition was 34.1% (active).
Under `O=C(Cn1c2[n+](c3ccc(C(F)(F)F)cc31)CCCCC2)Nc1c(F)cccc1F` stands 17.2% (active).
`CSc1nsc(NC(=O)Nc2ccccc2)n1`: the inhibition was 19.9% (active).
The same measure for `O=C(O)c1cccnc1Sc1ncnc2sc3c(c12)CCC3`: -0.25%.
As to `CCCn1cc(S(=O)(=O)c2ccc(C)cc2)c(=O)c2cc(OCC)ccc21`, the inhibition is -0.04%.
Take `CCC(C)[C@H](NC(=O)N1c2ccccc2NC(=O)[C@@H]1C(C)C)C(=O)N[C@@H](Cc1ccccc1)C(=O)O` (stereo partly specified): the inhibition is -1.81%.
Under `Cc1csc(/N=C/N(C)C)c1C#N` stands -0.21%; under `O=C1CC(C(=O)O)NC(=S)N1` (stereo unspecified), 0.05%; under `CCOc1ncccc1C(=O)N(C)CC(=O)Nc1ccc(F)cc1`, -0.63%.
As for `O=C(Nc1ccccc1)Nc1nnc(COc2ccccc2F)s1`, the inhibition was 17.3% (active).
Take `CCC(=O)N1CCC(C)(C(=O)Nc2cc(OC)c(OC)c(OC)c2)C1` (stereo unspecified): the inhibition was 0.06%.
The same measure for `COc1ccc(CCNC(=O)COC(=O)C2CCCCC2)cc1`: 0.41%.
As for `CCN(CC(=O)NCCc1ccccc1)S(=O)(=O)c1ccccc1`, the inhibition was 1.61%.
The same measure for `O=C(N[C@H]1CC[C@H](CC(=O)N2CCCCC2)O[C@@H]1CO)c1cccc(F)c1`: -0.31%.
Under `COc1ccc(S(=O)(=O)c2c[nH]c(=S)[nH]c2=O)cc1Cl` stands -0.79%; under `CCCC(NC(=O)c1ccco1)c1nc2ccccc2[nH]1` (stereo unspecified), 0.25%; under `CN(C(=O)CSc1nnc(-c2c[nH]c3ccccc23)o1)C1CCS(=O)(=O)C1` (stereo unspecified), 8.69% (active).
Under `C=CCN1CCN(C(=O)CCCc2ccccc2)CC1` stands 0.23%; under `CC1(C)CC(=O)C=C(c2cccc3c2Oc2ccccc2S3)C1`, -0.11%; under `COc1cc(C2C(C#N)=C(C)NC3=C2C(=O)CC(C)(C)C3)ccc1O` (stereo unspecified), -1.19%.
As to `c1ccc(CCc2ccccn2)cc1`, the inhibition was -0.47%.
Regarding `CCc1ccc(NC(=O)N2CCc3ccccc3C2)cc1`, the inhibition is -0.43%.
Under `O=C(NCc1cccnc1)Nc1cccc(NC(=O)NCc2cccnc2)c1F` stands -1.05%; under `CCOc1ccc(NC(=O)CC2C(=O)N(c3ccccc3)C(=O)N2CCOC)cc1` (stereo unspecified), 0.31%.
The same measure for `OCCNc1nc2ccccc2n1-c1ncnc2sc3c(c12)CCC3`: 22.8% (active).

A word on the inhibition: it is the relative decrease from the control value, in per cent.
